Test results published in PMC6226115 (Clinical and Translational Science, 2018).

Assay: Phase I safety and tolerability
Type: in vivo, human
In short: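 In a nonrandomised, open-label phase I study, healthy men received 5, 10, 25 or 50 mg once daily for 14 days, with CSF sampled through a lumbar catheter. Safety was scored as the number of subjects with adverse events and summarised descriptively.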

[1] = 5 mg once daily for 14 days (n = 6)
[2] = 10 mg once daily for 14 days (n = 6)
[3] = 25 mg once daily for 14 days (n = 8)

Compound: C[C@@H](Oc1ccc(S(C)(=O)=O)cc1C(=O)N1C[C@@H]2C[C@]2(c2cc(C(F)(F)F)on2)C1)C(F)(F)F [BI 425809]
- Abdominal pain, subjects with AE [1]: 0 n (%)
- Back pain, subjects with AE [1]: 3 (50.0) n (%)
- Catheter site pain, subjects with AE [1]: 1 (16.7) n (%)
- Diarrhea, subjects with AE [1]: 0 n (%)
- Dizziness, subjects with AE [1]: 0 n (%)
- Dry mouth, subjects with AE [1]: 0 n (%)
- Fatigue, subjects with AE [1]: 0 n (%)
- Gingivitis, subjects with AE [1]: 0 n (%)
- Muscle spasms, subjects with AE [1]: 1 (16.7) n (%)
- Musculoskeletal stiffness, subjects with AE [1]: 0 n (%)
- Nasopharyngitis, subjects with AE [1]: 0 n (%)
- Nausea, subjects with AE [1]: 1 (16.7) n (%)
- Neck pain, subjects with AE [1]: 0 n (%)
- Paraesthesia, subjects with AE [1]: 1 (16.7) n (%)
- Procedural headache, subjects with AE [1]: 4 (66.7) n (%)
- Procedural pain, subjects with AE [1]: 0 n (%)
- Somnolence, subjects with AE [1]: 1 (16.7) n (%)
- Tension headache, subjects with AE [1]: 0 n (%)
- Total with AEs (treatment-emergent) [1]: 5 (83.3) n (%)
- Upper abdominal pain, subjects with AE [1]: 0 n (%)
- Vomiting, subjects with AE [1]: 1 (16.7) n (%)
- Wound, subjects with AE [1]: 0 n (%)
- Abdominal pain, subjects with AE [2]: 0 n (%)
- Back pain, subjects with AE [2]: 0 n (%)
- Catheter site pain, subjects with AE [2]: 0 n (%)
- Diarrhea, subjects with AE [2]: 0 n (%)
- Dizziness, subjects with AE [2]: 1 (16.7) n (%)
- Dry mouth, subjects with AE [2]: 0 n (%)
- Fatigue, subjects with AE [2]: 0 n (%)
- Gingivitis, subjects with AE [2]: 1 (16.7) n (%)
- Muscle spasms, subjects with AE [2]: 0 n (%)
- Musculoskeletal stiffness, subjects with AE [2]: 0 n (%)
- Nasopharyngitis, subjects with AE [2]: 0 n (%)
- Nausea, subjects with AE [2]: 2 (33.3) n (%)
- Neck pain, subjects with AE [2]: 1 (16.7) n (%)
- Paraesthesia, subjects with AE [2]: 0 n (%)
- Procedural headache, subjects with AE [2]: 4 (66.7) n (%)
- Procedural pain, subjects with AE [2]: 0 n (%)
- Somnolence, subjects with AE [2]: 0 n (%)
- Tension headache, subjects with AE [2]: 0 n (%)
- Total with AEs (treatment-emergent) [2]: 5 (83.3) n (%)
- Upper abdominal pain, subjects with AE [2]: 0 n (%)
- Vomiting, subjects with AE [2]: 1 (16.7) n (%)
- Wound, subjects with AE [2]: 1 (16.7) n (%)
- Abdominal pain, subjects with AE [3]: 1 (12.5) n (%)
- Back pain, subjects with AE [3]: 4 (50.0) n (%)
- Catheter site pain, subjects with AE [3]: 0 n (%)
- Diarrhea, subjects with AE [3]: 1 (12.5) n (%)
- Dizziness, subjects with AE [3]: 1 (12.5) n (%)
- Dry mouth, subjects with AE [3]: 1 (12.5) n (%)
- Fatigue, subjects with AE [3]: 1 (12.5) n (%)
- Gingivitis, subjects with AE [3]: 0 n (%)
- Muscle spasms, subjects with AE [3]: 0 n (%)
- Musculoskeletal stiffness, subjects with AE [3]: 1 (12.5) n (%)
- Nasopharyngitis, subjects with AE [3]: 0 n (%)
- Nausea, subjects with AE [3]: 2 (25.0) n (%)
- Neck pain, subjects with AE [3]: 1 (12.5) n (%)
- Paraesthesia, subjects with AE [3]: 0 n (%)
- Procedural headache, subjects with AE [3]: 5 (62.5) n (%)
- Procedural pain, subjects with AE [3]: 1 (12.5) n (%)
- Somnolence, subjects with AE [3]: 0 n (%)
- Tension headache, subjects with AE [3]: 1 (12.5) n (%)
- Total with AEs (treatment-emergent) [3]: 8 (100.0) n (%)
- Upper abdominal pain, subjects with AE [3]: 1 (12.5) n (%)
- Vomiting, subjects with AE [3]: 2 (25.0) n (%)
- Wound, subjects with AE [3]: 0 n (%)
- Abdominal pain, subjects with AE (50 mg once daily for 14 days (n = 5)): 0 n (%)
